ChEMBL document CHEMBL3085690, “Naturally occurring antimicrobial peptide OH-CATH30 selectively regulates the innate immune response to protect against sepsis” (J Med Chem, 2013)
Calls of active or inactive are those of the source. The rule behind the calls is not given here. Peptide text beside a SMILES is read from it.

Key:
BMDM [1] = test: Induction of CCL2 mRNA up-regulation in mouse BMDM at 20 ug/ml after 3 hrs by qRT-PCR analysis; assay type: functional
How it was run: (§1)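 Murine BMDMs stimulated with peptide, then target mRNA quantified by qRT-PCR. Expression normalized to GAPDH, with untreated cells set to 1.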

[2] = Induction of IL-1Ra mRNA up-regulation in mouse BMDM at 20 ug/ml after 3 hrs by qRT-PCR analysis relative to control; assay type: functional; how it was run: as §1
Mus musculus [3] = test: Stimulation of innate immune response in Kunming mouse infected with Pseudomonas aeruginosa ATCC 27853 assessed as effect on CCL2 production in peritoneal lavage at 10 mg/kg, ip after 3 hrs by ELISA; assay type: functional, organism-based; parameters: dose 10 mg/kg
How it was run: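 Mice were pretreated ip with peptide at 10 mg/kg 5 h before ip challenge with P. aeruginosa 27853 at 8 × 10^7 CFU/mouse. CCL2 and CXCL2 were measured in peritoneal lavage collected 3 h after inoculation. TNF-α and IL-6 were measured in serum collected 5 h after inoculation. All were read by ELISA; data are mean ± SD from four mice, unpaired t test.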

BMDM [4] = test: Induction of CCL3 mRNA up-regulation in mouse BMDM at 20 ug/ml after 3 hrs by qRT-PCR analysis; assay type: functional; how it was run: as §1
BMDM [5] = test: Increase of IL-6 protein level in mouse BMDM at 20 ug/ml after 18 hrs by ELISA; assay type: functional
How it was run: (§2)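 Bone marrow-derived macrophages (RPMI 1640, 10% FCS, 20% L929-conditioned medium) stimulated with peptide for 18 h. Cytokines and chemokines in culture supernatant quantified by sandwich ELISA. Mean ± SD from three independent experiments, unpaired t test.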

Mus musculus [6] = test: Stimulation of innate immune response in Kunming mouse infected with Escherichia coli ATCC 25922 assessed as reduction of bacterial burden in peritoneal lavage by measuring survival rate at 10 mg/kg, ip administered 5 hrs before bacterial infection measured up to 7 days; assay type: functional, organism-based; parameters: dose 10 mg/kg
How it was run: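 Peptide at 10 mg/kg ip was given 5 h before ip challenge with E. coli 25922 (2.5 × 10^8 CFU), P. aeruginosa 27853 (8 × 10^7 CFU) or S. aureus 25923 (2 × 10^8 CFU) per mouse. Viable bacteria were counted in peritoneal lavage collected in 2 mL of cold saline (n = 7, 6 and 8 respectively; unpaired t test). Survival was recorded for up to 7 days.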

[7] = Half life in Kunming mouse at 10 mg/kg, ip; assay type: ADME, organism-based; parameters: dose 10 mg/kg, route intraperitoneal; details: in vivo
BMDM [8] = test: Increase of IL-1beta protein level in mouse BMDM at 20 ug/ml after 18 hrs by ELISA; assay type: functional; how it was run: as §2
[9] = molecular target: MAP kinase p38 (Homo sapiens) (UniProt O15264+Q15759+Q16539+P53778); test: Activation of p38 kinase in mouse BMDM assessed as phosphorylation at 10 ug/ml by Western blotting; assay type: protein assay; details: TDE = time-dependent effect, target entry is the homologue from another species
How it was run: (§3)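 BMDMs cultured in RPMI 1640 with 10% FCS and 20% L929-conditioned medium. Lysates separated by 10% SDS-PAGE, blotted to PVDF and blocked in 5% BSA. Probed for phospho-JNK/JNK or phospho-p38/p38, then HRP goat anti-rabbit IgG, chemiluminescence read-out.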

RAW264.7 [10] = test: Inhibition of LPS-induced TNFalpha production in mouse RAW264.7 cells 2 to 50 ug/ml after 6 hrs by ELISA; assay type: functional, cell-based
[11] = Induction of IL-6 mRNA up-regulation in mouse BMDM at 20 ug/ml after 3 hrs by qRT-PCR analysis relative to control; assay type: functional; how it was run: as §1
Mus musculus [12] = species: Mus musculus; test: Activation of JNK in mouse BMDM assessed as phosphorylation at 10 ug/ml by Western blotting; how it was run: as §3
BMDM [13] = test: Increase of CXCL2 production in mouse BMDM after 6 hrs by ELISA in presence of WRW4; assay type: functional
RAW264.7 [14] = test: Inhibition of LTA-induced TNFalpha production in mouse RAW264.7 cells 2 to 50 ug/ml after 6 hrs by ELISA; assay type: functional, cell-based
BMDM [15] = test: Induction of CXCL5 mRNA up-regulation in mouse BMDM at 20 ug/ml after 3 hrs by qRT-PCR analysis; assay type: functional; how it was run: as §1
Mus musculus [16] = test: Stimulation of innate immune response in Kunming mouse assessed as protection against drug-resistant Escherichia coli-induced mortality by measuring survival rate at 10 mg/kg, ip administered 5 hrs before bacterial infection measured up to 7 days; assay type: functional; details: route intraperitoneal
How it was run: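 Female Kunming mice (18−22 g) were dosed ip in sterile saline at 10 mg/kg, 5 h before ip challenge with clinical drug-resistant isolates: E. coli (n = 12), P. aeruginosa (n = 10) or S. aureus (n = 15). Survival was recorded for up to 7 days, with checks every 6 h and euthanasia by CO2 at the humane end point.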

Mus musculus [17] = test: Stimulation of innate immune response in Kunming mouse assessed as increase of TNFalpha level in peritoneal lavage at 10 mg/kg, ip after 5 hrs; assay type: functional, organism-based; parameters: dose 10 mg/kg
How it was run: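 Female Kunming mice (18−22 g) received a single ip injection of peptide at 10 mg/kg in sterile saline. Peritoneal lavage was collected in 2 mL of cold sterile saline 5 h later, and cytokines and chemokines were measured by ELISA. Data are mean ± SD from four mice, compared by unpaired t test.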

[18] = Increase of CXCL1 protein level in mouse BMDM at 10 ug/ml after 18 hrs by ELISA; assay type: functional; how it was run: as §2
Mus musculus [19] = test: Stimulation of innate immune response in Kunming mouse assessed as protection against bacteria-induced mortality by measuring survival rate at 10 mg/kg, ip measured up to 7 days; assay type: functional, organism-based; parameters: dose 10 mg/kg
Mus musculus [20] = test: Stimulation of innate immune response in Kunming mouse assessed as increase of neutrophils in peritoneal lavage at 10 mg/kg, ip after 5 hrs; assay type: functional, organism-based; parameters: dose 10 mg/kg
How it was run: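 Female Kunming mice were given peptide ip at 10 mg/kg. At 5 h, peritoneal cells were recovered by lavage with 2 mL PBS and counted. Cells were stained with anti-F4/80-PE and GR1-FITC for 30 min at room temperature and typed by flow cytometry: neutrophils GR1+/F4/80−, resident monocytes/macrophages GR1−/F4/80+, inflammatory monocytes GR1+/F4/80+. Data are mean ± SD from three mice, unpaired t test.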

Mus musculus [21] = test: Stimulation of innate immune response in ip dosed Kunming mouse assessed as protection against Escherichia coli ATCC 25922-induced mortality by measuring survival rate measured up to 7 days; assay type: functional, organism-based
How it was run: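 Kunming mice were challenged ip with E. coli 25922 at 2.5 × 10^8 CFU/mouse (n = 10). A single ip dose of peptide, from 1 to 10 mg/kg in sterile saline, was given 5 h before infection. Survival was followed for up to 7 days and compared by log-rank test.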

[22] = Induction of IL-1beta mRNA up-regulation in mouse BMDM at 20 ug/ml after 3 hrs by qRT-PCR analysis relative to control; assay type: functional; how it was run: as §1
BMDM [23] = test: Induction of CXCL2 mRNA up-regulation in mouse BMDM at 20 ug/ml after 3 hrs by qRT-PCR analysis; assay type: functional; how it was run: as §1
[24] = Increase of CXCL2 production in mouse BMDM after 6 hrs by ELISA in presence of JNK inhibitor SP600125; assay type: functional

## CC[C@H](C)[C@H](NC(=O)[C@@H](NC(=O)[C@H](CCCNC(=N)N)NC(=O)[C@@H]1CCCN1C(=O)[C@H](CCCCN)NC(=O)[C@H](CCCCN)NC(=O)[C@H](Cc1ccccc1)NC(=O)[C@H](Cc1ccccc1)NC(=O)[C@H](CCCCN)NC(=O)[C@H](CCCCN)NC(=O)[C@H](C)NC(=O)[C@H](CCCNC(=N)N)NC(=O)[C@H](CCCCN)NC(=O)[C@H](CCCCN)NC(=O)[C@@H](NC(=O)[C@H](CO)NC(=O)[C@H](CC(N)=O)NC(=O)[C@H](CCCCN)NC(=O)[C@H](CC(C)C)NC(=O)[C@H](CCCCN)NC(=O)[C@H](CCCCN)NC(=O)[C@H](Cc1ccccc1)NC(=O)[C@H](Cc1ccccc1)NC(=O)[C@@H](N)CCCCN)C(C)C)C(C)C)C(=O)NCC(=O)N[C@H](C(=O)N[C@@H](CO)C(=O)N[C@H](C(=O)N1CCC[C@H]1C(=O)N[C@@H](Cc1ccccc1)C(=O)O)[C@@H](C)CC)C(C)C (H-KFFKKLKNSVKKRAKKFFKKPRVIGVSIPF-OH)
BMDM [1]
  Activity: Active
[2]
  fold change (FC): 25
Mus musculus [3]
  Activity: Active
BMDM [4]
  Activity: Active
BMDM [5]
  Activity: inactive
Mus musculus [6]
  Activity: Active
[7]
  half-life: < 1 h
BMDM [8]
  Activity: inactive
[9]
  Activity: tde
RAW264.7 [10]
  inhibition: Active
[11]
  fold change (FC): 4.5
Mus musculus [12]
  Activity: Active
BMDM [13]
  Activity: Active
RAW264.7 [14]
  inhibition: inactive
BMDM [15]
  Activity: Active
Mus musculus [16]
  survival at 10 mg/kg: 92.5%
Mus musculus [17]
  Activity: inactive
[18]
  Activity: 269 pg/mL
Mus musculus [19]
  Activity: inactive
Mus musculus [20]
  Activity: Active
Mus musculus [21]
  Activity: Dose-dependent effect
[22]
  fold change (FC): 2.5
BMDM [23]
  Activity: Active
[24]
  Activity: 952 pg/mL
